In ChEMBL document CHEMBL2046296, “Synthesis and antidepressant activity of arylalkanol-piperidine derivatives as triple reuptake inhibitors” (Eur J Med Chem, 2012):
pIC50: −log10 of the molar value.

How the values were obtained:
[1] = test system: Mus musculus; test: Antidepressant activity in po dosed mouse assessed as decrease in immobility administered 30 mins prior to testing by tail suspension test relative to vehicle control; format: functional, organism-based
Method in brief: (§1)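 Oral doses of 10–50 mg/kg (three doses) were given once, 30 min before testing. Mice were hung by adhesive tape 1 cm from the tail tip, 75 cm above the tabletop. Immobility was recorded for 5 min, scored blind, 10–12 mice per group, against vehicle controls. One-way ANOVA with Scheffe post hoc test; p<0.05 significant.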

[2] = test system: Mus musculus; test: Antidepressant activity in mouse assessed as decrease in immobility at 50 mg/kg, po administered 30 mins prior to testing by tail suspension test relative to vehicle control; format: functional; parameters: scale not given: the % may be the effect or the level left; method in brief: as §1
[3] = target: T1, 5-hydroxytryptamine receptor 1A (Homo sapiens) (UniProt P08908); test: Displacement of [3H]8-OH-DPAT from human recombinant 5HT1A receptor expressed in CHO cells at 10 uM after 60 mins by liquid scintillation counting; format: cell-based
T1 sequence (whole entry): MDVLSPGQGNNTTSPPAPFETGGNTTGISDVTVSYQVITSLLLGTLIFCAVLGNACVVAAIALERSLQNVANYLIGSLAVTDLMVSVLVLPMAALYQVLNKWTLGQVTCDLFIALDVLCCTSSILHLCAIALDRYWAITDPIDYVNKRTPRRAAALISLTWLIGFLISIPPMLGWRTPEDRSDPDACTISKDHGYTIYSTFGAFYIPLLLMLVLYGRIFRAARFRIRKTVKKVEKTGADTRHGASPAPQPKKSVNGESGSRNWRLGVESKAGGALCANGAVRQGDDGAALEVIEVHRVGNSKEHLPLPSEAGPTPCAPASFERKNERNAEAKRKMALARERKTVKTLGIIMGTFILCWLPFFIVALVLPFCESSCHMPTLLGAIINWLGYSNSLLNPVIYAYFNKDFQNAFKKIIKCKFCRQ
Method in brief: (§2)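 Radioligand binding panel run by a contract lab (CEREP). Percent inhibition of specific radioligand binding was measured at a single primary test concentration of 10.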

[4] = target: 5-hydroxytryptamine receptor 2A (Homo sapiens) (UniProt P28223); test: Displacement of [3H]Ketanserin from human recombinant 5HT2A receptor expressed in CHO cells at 10 uM after 15 mins by liquid scintillation counting; format: cell-based; method in brief: as §2
[5] = target: 5-hydroxytryptamine receptor 7 (Homo sapiens) (UniProt P34969); test: Displacement of [3H]LSD from human recombinant 5HT7 receptor expressed in CHO cells at 10 uM after 120 mins by liquid scintillation counting; format: cell-based; method in brief: as §2
[6] = target: Adrenergic receptor alpha-1 (Rattus norvegicus) (UniProt P15823+P23944+P43140); test: Displacement of [3H]Prazosin from rat alpha1 adrenergic receptor at 10 uM after 60 mins by liquid scintillation counting; method in brief: as §2
[7] = target: Adrenergic receptor alpha-2 (Rattus norvegicus) (UniProt P22086+P19328+P22909); test: Displacement of [3H]RX821002 from rat alpha2 adrenergic receptor at 10 uM after 30 mins by liquid scintillation counting; method in brief: as §2
[8] = target: Beta-2 adrenergic receptor (Homo sapiens) (UniProt P07550); test: Displacement of [3H](-)CGP12177 beta2 adrenergic receptor at 10 uM; method in brief: as §2
[9] = target: Histamine H2 receptor (Homo sapiens) (UniProt P25021); test: Displacement of [I125}APT from histamine H2 receptor at 10 uM; method in brief: as §2
[10] = target: 5-hydroxytryptamine receptor 2B (Homo sapiens) (UniProt P41595); test: Displacement of [3H]Mesulergine from human recombinant 5HT2B receptor expressed in CHO cells at 10 uM after 30 mins by liquid scintillation counting; format: cell-based; method in brief: as §2
[11] = target: 5-hydroxytryptamine receptor 5A (Homo sapiens) (UniProt P47898); test: Displacement of [3H]LSD from 5HT5A receptor at 10 uM; method in brief: as §2
[12] = target: D(1A) dopamine receptor (Homo sapiens, UniProt P21728); test: Displacement of [3H]SCH23390 from dopamine D1 receptor
Method in brief: (§3)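 A primary screen at a single concentration was run first; compounds giving >80% inhibition of radioligand binding went on to full concentration–response curves to obtain IC50 (CEREP contract assay).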

[13] = target: Adrenergic receptor alpha-1 (Rattus norvegicus, UniProt P15823+P23944+P43140); test: Displacement of [3H]Prazosin from rat alpha1 adrenergic receptor after 60 mins by liquid scintillation counting; method in brief: as §3
[14] = AUC (0 to infinity) in Sprague-Dawley rat at 1 mg/kg, iv; format: ADME, organism-based; parameters: time infinity, dose 1 mg/kg, route intravenous; conditions: plasma
Method in brief: (§4)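 Male SD rats, three per group, fasted overnight until 6 h after dosing, were given a single 1 mg/kg iv dose into the femoral vein. Blood was sampled at 5, 15 and 30 min and at 1, 2, 4 and 6 h. Plasma was stored frozen and assayed by LC/MS/MS.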

[15] = AUC (0 to infinity) in Sprague-Dawley rat at 10 mg/kg, po; format: ADME, organism-based; parameters: time infinity, dose 10 mg/kg, route oral; conditions: plasma
Method in brief: (§5)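 Male SD rats, three per group, fasted overnight until 6 h post-dose, received a single oral dose of 10 mg/kg. Heparinized blood was drawn at 5, 15 and 30 min and at 1, 2, 4, 6, 8, 12 and 24 h. Plasma was frozen and analysed by LC/MS/MS for Cmax, Tmax, terminal t1/2 and AUC0-inf.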

[16] = Elimination half life in Sprague-Dawley rat at 1 mg/kg, iv; format: ADME, organism-based; parameters: dose 1 mg/kg, route intravenous; conditions: in vivo, read-out: beta t1/2 (converted); method in brief: as §4
[17] = Elimination half life in Sprague-Dawley rat at 10 mg/kg, po; format: ADME, organism-based; parameters: dose 10 mg/kg, route oral; conditions: in vivo, read-out: beta t1/2 (converted); method in brief: as §5
[18] = Tmax in Sprague-Dawley rat at 10 mg/kg, po; format: ADME, organism-based; parameters: dose 10 mg/kg, route oral; conditions: in vivo; method in brief: as §5
[19] = Cmax in Sprague-Dawley rat at 1 mg/kg, iv; format: ADME, organism-based; parameters: dose 1 mg/kg, route intravenous; conditions: in vivo; method in brief: as §4
[20] = Cmax in Sprague-Dawley rat at 10 mg/kg, po; format: ADME, organism-based; parameters: dose 10 mg/kg, route oral; conditions: in vivo; method in brief: as §5
[21] = Oral bioavailability in Sprague-Dawley rat at 10 mg/kg; format: ADME, organism-based; conditions: in vivo
Method in brief: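 Bioavailability in male SD rats (n=3 per group, fasted overnight to 6 h post-dose) came from a 10 mg/kg oral dose and a 1 mg/kg iv dose via the femoral vein. Plasma drug levels over time were measured by LC/MS/MS.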

Sequence of 5-hydroxytryptamine receptor 2B (Homo sapiens) (P41595 whole entry): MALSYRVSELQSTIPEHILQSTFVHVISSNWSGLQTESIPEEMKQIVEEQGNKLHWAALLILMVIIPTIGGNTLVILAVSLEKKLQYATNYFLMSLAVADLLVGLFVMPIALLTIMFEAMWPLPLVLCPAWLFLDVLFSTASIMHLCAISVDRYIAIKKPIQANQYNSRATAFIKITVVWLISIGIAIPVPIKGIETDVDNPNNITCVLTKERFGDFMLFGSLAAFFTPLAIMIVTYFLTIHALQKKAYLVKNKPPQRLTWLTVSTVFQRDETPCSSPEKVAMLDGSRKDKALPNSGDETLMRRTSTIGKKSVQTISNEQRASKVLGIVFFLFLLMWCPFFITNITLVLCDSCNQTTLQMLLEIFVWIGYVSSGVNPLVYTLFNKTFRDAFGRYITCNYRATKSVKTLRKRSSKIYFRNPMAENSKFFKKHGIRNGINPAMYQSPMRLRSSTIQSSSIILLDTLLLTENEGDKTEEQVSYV
Sequence of 5-hydroxytryptamine receptor 2A (Homo sapiens) (P28223 whole entry): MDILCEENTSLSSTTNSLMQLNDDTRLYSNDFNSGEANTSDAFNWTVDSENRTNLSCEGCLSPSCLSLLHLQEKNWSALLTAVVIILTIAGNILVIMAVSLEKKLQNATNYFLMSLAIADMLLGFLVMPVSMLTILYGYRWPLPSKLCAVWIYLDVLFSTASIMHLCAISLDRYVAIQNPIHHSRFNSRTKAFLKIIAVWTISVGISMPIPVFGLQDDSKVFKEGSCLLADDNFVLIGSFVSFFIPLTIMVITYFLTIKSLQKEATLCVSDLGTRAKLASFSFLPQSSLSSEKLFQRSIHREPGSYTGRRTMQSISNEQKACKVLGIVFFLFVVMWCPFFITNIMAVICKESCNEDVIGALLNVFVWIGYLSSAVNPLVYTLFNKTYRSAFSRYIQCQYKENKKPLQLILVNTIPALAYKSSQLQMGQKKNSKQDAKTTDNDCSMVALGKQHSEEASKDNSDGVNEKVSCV
Sequence of Beta-2 adrenergic receptor (Homo sapiens) (P07550 whole entry, looked up): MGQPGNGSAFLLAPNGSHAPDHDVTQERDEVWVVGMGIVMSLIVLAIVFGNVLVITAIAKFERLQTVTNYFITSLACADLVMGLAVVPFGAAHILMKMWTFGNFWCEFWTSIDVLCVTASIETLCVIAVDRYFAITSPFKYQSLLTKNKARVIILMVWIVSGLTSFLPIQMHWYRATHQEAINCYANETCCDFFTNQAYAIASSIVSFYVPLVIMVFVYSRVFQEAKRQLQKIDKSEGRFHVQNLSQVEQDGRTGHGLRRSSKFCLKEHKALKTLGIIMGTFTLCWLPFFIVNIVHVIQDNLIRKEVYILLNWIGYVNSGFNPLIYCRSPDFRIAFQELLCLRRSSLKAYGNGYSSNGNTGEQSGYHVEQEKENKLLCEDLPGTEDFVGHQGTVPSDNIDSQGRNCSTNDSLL
Sequence of 5-hydroxytryptamine receptor 7 (Homo sapiens) (P34969 whole entry): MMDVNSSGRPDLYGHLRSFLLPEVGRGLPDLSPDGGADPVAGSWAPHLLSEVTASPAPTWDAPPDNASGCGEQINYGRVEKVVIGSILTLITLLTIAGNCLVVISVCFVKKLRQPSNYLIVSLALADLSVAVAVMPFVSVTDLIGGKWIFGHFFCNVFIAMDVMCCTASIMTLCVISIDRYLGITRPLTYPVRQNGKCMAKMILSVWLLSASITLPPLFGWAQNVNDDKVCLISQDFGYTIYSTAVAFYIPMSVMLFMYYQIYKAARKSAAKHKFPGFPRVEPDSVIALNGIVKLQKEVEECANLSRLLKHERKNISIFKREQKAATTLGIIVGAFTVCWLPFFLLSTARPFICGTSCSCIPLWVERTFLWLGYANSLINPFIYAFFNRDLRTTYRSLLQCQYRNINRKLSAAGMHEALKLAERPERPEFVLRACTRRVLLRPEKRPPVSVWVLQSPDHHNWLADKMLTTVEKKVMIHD
Sequence of 5-hydroxytryptamine receptor 5A (Homo sapiens) (P47898 whole entry): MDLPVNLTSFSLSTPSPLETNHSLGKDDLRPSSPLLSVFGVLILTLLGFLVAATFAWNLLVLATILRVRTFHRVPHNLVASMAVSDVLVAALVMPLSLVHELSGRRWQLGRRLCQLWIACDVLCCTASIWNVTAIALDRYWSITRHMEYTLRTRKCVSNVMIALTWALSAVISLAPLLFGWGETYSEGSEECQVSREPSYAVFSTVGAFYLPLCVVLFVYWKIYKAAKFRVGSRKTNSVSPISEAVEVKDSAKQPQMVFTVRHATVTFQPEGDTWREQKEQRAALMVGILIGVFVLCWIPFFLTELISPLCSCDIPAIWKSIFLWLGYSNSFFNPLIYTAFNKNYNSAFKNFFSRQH
Sequence of Histamine H2 receptor (Homo sapiens) (P25021 whole entry): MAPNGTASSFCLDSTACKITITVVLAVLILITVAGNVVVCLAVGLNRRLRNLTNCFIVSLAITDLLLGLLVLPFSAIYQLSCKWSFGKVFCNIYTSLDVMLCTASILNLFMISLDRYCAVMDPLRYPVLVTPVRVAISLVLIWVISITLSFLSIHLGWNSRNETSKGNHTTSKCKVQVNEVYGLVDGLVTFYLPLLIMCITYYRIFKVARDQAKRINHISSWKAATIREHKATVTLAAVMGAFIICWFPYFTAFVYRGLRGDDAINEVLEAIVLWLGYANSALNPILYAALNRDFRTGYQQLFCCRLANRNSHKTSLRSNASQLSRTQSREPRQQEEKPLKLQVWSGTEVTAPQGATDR
Sequence of D(1A) dopamine receptor (P21728 whole entry): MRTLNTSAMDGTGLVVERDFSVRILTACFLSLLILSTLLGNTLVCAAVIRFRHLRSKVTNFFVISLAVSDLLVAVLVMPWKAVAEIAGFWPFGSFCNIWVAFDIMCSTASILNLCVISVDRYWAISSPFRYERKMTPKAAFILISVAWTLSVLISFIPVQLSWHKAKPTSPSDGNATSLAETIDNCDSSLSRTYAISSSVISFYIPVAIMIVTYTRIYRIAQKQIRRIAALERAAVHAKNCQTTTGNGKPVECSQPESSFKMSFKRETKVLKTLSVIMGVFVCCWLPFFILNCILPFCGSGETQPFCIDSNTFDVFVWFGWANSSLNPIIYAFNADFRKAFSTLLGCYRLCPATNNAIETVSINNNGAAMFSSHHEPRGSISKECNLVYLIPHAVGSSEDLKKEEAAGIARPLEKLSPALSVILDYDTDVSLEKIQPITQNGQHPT

Which Activity [1] does the source give for `COc1ccc2cc(C(O)CCN3CC=C(Cc4ccccc4)CC3)ccc2c1Cl` (racemic) here?
The Activity was “Dose-dependent effect”.

And the Activity [2]?
The Activity was 57%.

And the inhibition [3]?
The inhibition was 46.5%.

And the inhibition [4]?
Its inhibition is 15.6%.

What about the inhibition [5] of the same compound?
The inhibition was 5.8%.

And the inhibition [6]?
The inhibition was 45.6%.

And the inhibition [7]?
Its inhibition is 32.9%.

And the inhibition [8]?
Its inhibition is 28.5%.

And the inhibition [9]?
Its inhibition is 33.2%.

What does the source list for `OC(CCN1CC=C(Cc2ccccc2)CC1)c1cc2ccccc2s1` (racemic)?
Activity [2]: 34%; inhibition [3]: 65.4%; inhibition [4]: 31.5%; inhibition [10]: 6.1%; inhibition [11]: 0.2%; inhibition [5]: 43.5%; pIC50 [12]: 5.02; inhibition [6]: 0.8%; inhibition [7]: 32.5%; inhibition [8]: 16.7%; inhibition [9]: 8.2%

What does the source list for `OC(CCN1CCC(O)(Cc2ccccc2)CC1)c1ccc(Cl)c(Cl)c1` (racemic)?
Activity [1]: Dose-dependent effect; Activity [2]: 64%; inhibition [3]: 27.3%; inhibition [4]: 0.9%; inhibition [10]: 4.9%; inhibition [11]: 41.6%; inhibition [5]: 19.2%; inhibition [6]: 84.3%; inhibition [7]: 43.5%; IC50 [13]: 8 µM; inhibition [8]: 14.7%; inhibition [9]: 6.7%; AUC(0-inf) [14]: 1.23 µg·h/mL; AUC(0-inf) [15]: 5.44 µg·h/mL; half-life [16]: 2.3 h; half-life [17]: 2.9 h; Tmax [18]: 0.7 h; Cmax [19]: 0.75 µg/mL; Cmax [20]: 0.897 µg/mL; bioavailability [21]: 44.1%

With `OC(CCN1CC=C(Cc2ccccc2)CC1)c1ccc(Cl)c(Cl)c1` (racemic) as the compound, how does the Activity [2] read?
The Activity was 35%.

And the inhibition [3]?
Its inhibition is 10.3%.

And the inhibition [4]?
The inhibition was 4.8%.

What about the inhibition [10] of the same compound?
The inhibition was 33.5%.

And the inhibition [5]?
The inhibition was 0.5%.

What about the inhibition [6] of the same compound?
Its inhibition is 35.6%.

What about the inhibition [7] of the same compound?
Its inhibition is 16.2%.

What about the inhibition [8] of the same compound?
Its inhibition is 62.3%.

What about the inhibition [9] of the same compound?
Its inhibition is 15.6%.

Which Activity [1] does the source give for `OC(CCN1CC=C(Cc2ccccc2)CC1)c1csc2ccccc12` (racemic) here?
Its Activity is “Dose-dependent effect”.

What about the Activity [2] of the same compound?
The Activity was 64%.

And the inhibition [3]?
Its inhibition is 33.4%.

And the inhibition [4]?
The inhibition was 42.6%.

And the inhibition [10]?
The inhibition was 14.5%.

And the inhibition [11]?
Its inhibition is 33.5%.

And the inhibition [5]?
The inhibition was 29.7%.

What about the inhibition [6] of the same compound?
The inhibition was 51.2%.

And the inhibition [7]?
Its inhibition is 27.3%.

And the inhibition [8]?
Its inhibition is 49.8%.

What about the inhibition [9] of the same compound?
The inhibition was 14.9%.

And the AUC(0-inf) [14]?
Its AUC(0-inf) is 1.02 µg·h/mL.

And the AUC(0-inf) [15]?
The AUC(0-inf) was 5.72 µg·h/mL.

And the half-life [16]?
Its half-life is 2.5 h.

What about the half-life [17] of the same compound?
Its half-life is 3.5 h.

What about the Tmax [18] of the same compound?
Its Tmax is 0.5 h.

And the Cmax [19]?
Its Cmax is 0.653 µg/mL.

And the Cmax [20]?
Its Cmax is 0.923 µg/mL.

What about the bioavailability [21] of the same compound?
Its bioavailability is 55.8%.
